In the library only some 1.7% were active in any assay of this set; here they are far more common.
SR-BI DiI-HDL act: activators of SR-BI mediated HDL lipid uptake | actives 0.096% (n = 320,000) | CHO ldlA[mSR-BI] cells, DiI-HDL uptake fluorescence, 3 h; 100 = double the neutral-control signal | activation, % at 12.5 µM | AID 504775;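 active = mean replicate activation of at least 60% and every replicate at or above 60%; inconclusive = mean or all-replicate condition met, but not both; inactive = mean below 60% and not all replicates reaching 60%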
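Material: SR-BI-overexpressing, LDLR-lacking CHO cells; schedule: compound exposure 3 h, 37 °C; reagent: DiI-labelled HDL at 10 µg/mL final; technique: bottom-read fluorescence, 550/595 nm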
C2C12 statin: suppression of simvastatin myotoxicity; C2C12 myotubes + simvastatin, ATP luminescence, 48 h; scaled: DMSO 0, geranylgeraniol control 100; rescue of ATP level, % at 7.49 µM; actives 0.78% (n = 330,000); AID 602340;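 active = mean ATP rescue above about 67%, or every replicate alone reaching that limit, limit read from the data, passing the limit was not always enough; inconclusive = no clear call, values can overlap the other calls; inactive = mean under the limit and some replicate under it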;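 note: myotubes were challenged with 10 µM simvastatin during compound exposure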
Vif imaging: HIV Vif inhibition; inhibition, % at 7.49 µM; actives 0.35% (n = 340,000); HEK293T cells, Vif self-association by quenched fluorescence, imaging, 24 h; AID 602346; in the data active = inhibition above about 50%, passing the limit was not always enough; inconclusive = no clear call, values can overlap the other calls; inactive = below about 31%
SR-BI DiI inh: blocks mouse SR-BI lipid uptake from DiI-HDL | actives 0.96% (n = 320,000) | ldlA[mSR-BI] CHO cells, DiI-HDL uptake fluorescence, 3 h | inhibition, % at 12.5 µM | Q61009 | AID 488896;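 active = mean replicate inhibition of at least 70% and a set share of replicates each scoring 70 or more; inconclusive = meets just one of the two criteria; inactive = fails both criteria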
Target sequence (Q61009 whole entry, looked up): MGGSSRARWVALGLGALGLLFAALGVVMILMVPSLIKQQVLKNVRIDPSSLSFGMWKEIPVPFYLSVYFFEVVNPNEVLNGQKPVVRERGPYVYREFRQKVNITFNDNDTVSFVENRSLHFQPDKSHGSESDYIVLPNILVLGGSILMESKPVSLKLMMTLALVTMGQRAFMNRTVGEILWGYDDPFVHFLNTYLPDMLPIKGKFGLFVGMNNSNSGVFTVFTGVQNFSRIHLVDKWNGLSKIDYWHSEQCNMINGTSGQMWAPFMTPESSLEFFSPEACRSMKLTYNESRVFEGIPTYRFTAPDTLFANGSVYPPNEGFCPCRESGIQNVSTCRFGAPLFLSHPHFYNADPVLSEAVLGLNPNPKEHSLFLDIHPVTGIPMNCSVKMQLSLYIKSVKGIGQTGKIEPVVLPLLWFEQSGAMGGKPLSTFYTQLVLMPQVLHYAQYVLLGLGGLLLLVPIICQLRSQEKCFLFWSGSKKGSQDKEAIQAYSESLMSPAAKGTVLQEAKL
DiI quencher: quenches DiI-HDL fluorescence, an SR-BI assay artifact; shares compounds with SR-BI DiI inh; cell-free DiI-HDL fluorescence quenching, 30 min; AC50, µM (doses to about 35 µM); actives 20% (n = 470); AID 540326;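 active = quenching, a falling signal, with AC50 below a set limit tied to the top valid dose, actives reach about 32 µM in these data; inconclusive = no clear call, values can overlap the other calls; inactive = rising signal, and the rest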
Of the large screens only hits and unclear results are named; the others gave an inactive call (follow-up assays come after a bar, where shown).

COc1ccc([C@H]2CC(=O)C=C(c3cccc4c3sc3ccccc34)C2)cc1OC	SR-BI DiI inh 96 | DiI quencher inactive
O=C(CN1CCOCC1)Nc1nc(-c2ccc3c(c2)CCN3S(=O)(=O)c2ccccc2)cs1	none (no result: C2C12 statin) | DiI quencher inactive
COc1ccc(CN2CCN(C(=O)c3ccc(S(=O)(=O)NCc4ccco4)cc3)CC2)cc1	SR-BI DiI inh 93 | DiI quencher inactive
CNc1nc(-c2ccc3c(c2)CCN3C(=O)c2cccc(F)c2)cs1	none (no result: SR-BI DiI-HDL act, C2C12 statin, SR-BI DiI inh)
N#CCCN(C(=O)COC(=O)CCc1c[nH]c2ccccc12)c1ccccc1	none | DiI quencher inactive
CC(C)C(=O)Nc1nc(-c2ccc3c(c2)CCN3C(=O)C2CC2)cs1	SR-BI DiI inh 89 | DiI quencher inactive
Cc1ccc(C)c(N2CCN(CCCNC(=O)Cn3c(=O)c4cccn4c4cccnc43)CC2)c1	SR-BI DiI inh inconclusive | DiI quencher inactive
COC(=O)/C=C/c1ccc2c(c1)S(=O)(=O)N(c1cccc(OC)c1)[C@H]2CC(=O)OC	SR-BI DiI inh 87 | DiI quencher inactive
COCCN(Cc1cn(C)nc1-c1ccc(Oc2ccccc2)cc1)C(C)C	SR-BI DiI inh 82 | DiI quencher inactive
Cc1sc(NC(=O)CN2CCOCC2)nc1-c1ccc2c(c1)CCN2S(=O)(=O)c1ccccc1	SR-BI DiI inh inconclusive | DiI quencher inactive
O=C(c1ccc(S(=O)(=O)NCc2ccco2)cc1)N1CCN(Cc2ccccc2F)CC1	none | DiI quencher inactive
COc1ccccc1C(CC(=O)Nc1ccccc1C)c1ccc(OC(C)C)cc1 (configuration not stated)	SR-BI DiI inh inconclusive (no result: C2C12 statin) | DiI quencher inactive
Cc1sc(NC(=O)Cc2ccc3c(c2)OCO3)nc1-c1ccc2c(c1)CCN2C(=O)c1cccc(F)c1	SR-BI DiI inh 77 (no result: C2C12 statin) | DiI quencher inactive
O=C(C1=C(O)C(=O)N(CCN2CCOCC2)C1c1ccc(F)cc1)c1cc2ccccc2o1 (configuration not stated)	none
O=C(NCC1CCCO1)c1ccc2c(c1)N(Cc1ccc(F)cc1Cl)C(=O)CS2 (configuration not stated)	none | DiI quencher inactive
CCC1CN(C(=O)N2CCC(C(=O)NCc3ccccc3OC)CC2)c2cc(C)ccc2O1 (configuration not stated)	SR-BI DiI inh 81 | DiI quencher inactive
COc1ccccc1CCc1nnc(CCC(=O)N(C)Cc2cccc3cnccc23)o1	SR-BI DiI inh 75 | DiI quencher inactive
CCN(C(=O)COn1nnc2ccc(S(=O)(=O)N(C)C)cc21)C1CCS(=O)(=O)C1 (configuration not stated)	none | DiI quencher inactive
Nc1nonc1-c1nc2ccccc2n1CC(=O)Nc1ccccc1	none
COC(=O)c1nnn(-c2ccccc2)c1N	none
Cc1c(C(=O)OCc2ccccc2)[nH]c2c1C(=O)CC(c1ccco1)C2 (configuration not stated)	SR-BI DiI inh 84 | DiI quencher inactive
C/C=C/c1ccc2c(c1)O[C@H](CN(C)C(=O)COC)[C@H](C)CN([C@H](C)CO)S2(=O)=O	none (no result: SR-BI DiI-HDL act, Vif imaging, SR-BI DiI inh)
CCOc1ccccc1/C=C/c1onc(C)c1S(=O)(=O)N1CCC(C(=O)NC(C)(C)C)CC1	SR-BI DiI inh 84 | DiI quencher inactive
CCOc1ccc(CCNC(=O)Cn2ncn3nc(-c4ccc(OC)cc4)cc3c2=O)cc1	SR-BI DiI inh 72 | DiI quencher inactive
Cc1cccc(NC(=S)N(CCN(C)C)Cc2cc3cccc(C)c3[nH]c2=O)c1	none (no result: C2C12 statin)
Cc1nc(NCc2cccnc2)c2c3c(sc2n1)CC(C)CC3 (configuration not stated)	SR-BI DiI inh inconclusive (no result: C2C12 statin) | DiI quencher inactive
COc1ccccc1NC(=O)CN1CCN(CC(=O)Nc2ccc(OCc3ccccc3)cc2)CC1	none | DiI quencher inactive
N#CCCN(C(=O)COC(=O)CCc1ccccc1)c1ccccc1	none
O=C(C[C@H]1C[C@@H]2c3cc(NC(=O)c4ccc5c(c4)OCO5)ccc3O[C@@H]2[C@@H](CO)O1)NCc1cccc(F)c1	none (no result: SR-BI DiI-HDL act, Vif imaging, SR-BI DiI inh)
Cc1nn(-c2ccccn2)c2c1-c1nc(N3CCOCC3)ncc1CC2	none (no result: C2C12 statin)
COc1cccc(C(=O)N2C[C@H]3[C@@H](c4ccccc42)[C@@H](CO)N3C(C)=O)c1	none (no result: SR-BI DiI-HDL act, Vif imaging, SR-BI DiI inh)
CCNC(=O)C[C@H]1CC[C@@H]2[C@H](COc3ccc(NC(=O)c4cccs4)cc3C(=O)N2C)O1	none (no result: SR-BI DiI-HDL act, Vif imaging, SR-BI DiI inh)
Cc1cccc(S(=O)(=O)N2CCCCN3[C@@H](CO)[C@@H](c4ccc(C#C[C@H](C)O)cc4)[C@@H]3C2)c1	none (no result: SR-BI DiI-HDL act, Vif imaging, SR-BI DiI inh)
COc1ccc(C(=O)CSc2nnc(CNC(=O)c3ccc(S(=O)(=O)N(C)C)cc3)o2)cc1	SR-BI DiI inh 78 | DiI quencher inactive
CCc1cc2cc3c(cc2nc1SCC(=O)OC(C)C)OCO3	SR-BI DiI inh 77 (no result: C2C12 statin) | DiI quencher inactive
CN(C)CCCNC(=O)[C@@H]1[C@@H](CO)[C@@H]2Cn3c(ccc(-c4cccc(F)c4)c3=O)[C@@H]2N1C	none (no result: SR-BI DiI-HDL act, Vif imaging, SR-BI DiI inh)
Cc1ccccc1C(=O)N1CCc2cc(-c3nc(NC(=O)Cc4ccc5c(c4)OCO5)sc3C)ccc21	none (no result: C2C12 statin) | DiI quencher inactive
Cc1ccccc1C(=O)NC1CC2CCCC(C1)N2C(=O)Nc1ccccc1 (configuration not stated)	none | DiI quencher inactive
C[C@@H]1CN([C@@H](C)CO)S(=O)(=O)c2ccc(-c3ccc(C(=O)N(C)C)cc3)cc2O[C@@H]1CN(C)C(=O)Nc1ccccc1F	none (no result: SR-BI DiI-HDL act, Vif imaging, SR-BI DiI inh)
CC(C)OC(=O)c1cccc(C(=O)Nc2cccc(NC(=O)c3cccc(C(=O)OC(C)C)n3)n2)n1	SR-BI DiI inh 72 | DiI quencher inactive
CCC(C)c1ccccc1N1CC(C(=O)N2CCN(S(=O)(=O)c3cccc([N+](=O)[O-])c3)CC2)CC1=O (configuration not stated)	none (no result: C2C12 statin) | DiI quencher inactive
COc1ccc([C@H]2/C=C\CN(S(=O)(=O)c3cccc4cccnc34)[C@@H](C)C(=O)N2Cc2ccc(F)cc2)cc1	none | DiI quencher inactive
Cc1cc2oc(=O)cc(CN3CCN(C/C=C/c4ccccc4)CC3)c2cc1O	SR-BI DiI inh 76 | DiI quencher inactive
CCCCC(c1nnnn1CC1CCCO1)N1CCN(c2cc(Cl)ccc2C)CC1 (configuration not stated)	SR-BI DiI inh 82 (no result: C2C12 statin) | DiI quencher inactive
CCCS(=O)(=O)N1CCC(C(=O)N2CCCC2)CC1	none
Cc1noc(C)c1S(=O)(=O)N(C)C[C@@H]1Oc2ccc(NS(C)(=O)=O)cc2C(=O)N([C@@H](C)CO)C[C@@H]1C	none (no result: SR-BI DiI-HDL act, Vif imaging, SR-BI DiI inh)
CCNC(=O)c1c(NC(=O)c2cc(-c3cc(C)cc(C)c3O)n[nH]2)sc2c1CCCC2	SR-BI DiI inh inconclusive | DiI quencher inactive
COc1ccccc1NC(=O)c1sc2ncn(CC(=O)N3CCC(C)CC3)c(=O)c2c1C	none
COc1ccc([C@H]2/C=C\CN(S(=O)(=O)c3ccc(C)cc3)[C@@H](C)C(=O)N2Cc2ccc(F)cc2)cc1	none | DiI quencher inactive
Cc1nnsc1NC(=O)OCc1ccccc1Cl	none

Compound activity (PubChem BioAssay)
